Test results from ChEMBL document CHEMBL1137302 (J Med Chem, 2006).
Activity calls are given as the source filed them. No cut-off for these calls is given here.

Tests used:
[1] = target: cGMP-dependent 3',5'-cyclic phosphodiesterase (Homo sapiens) (UniProt O00408); experiment: Activity at PDE2 at 10 uM
In short: (§1)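 Broad selectivity panel (over 70 receptors, ion channels and neuronal receptors, PDE1-6 included) run at a single 10 µM concentration.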

hERG = hERG (Homo sapiens, UniProt Q12809); experiment: Blockade of current at hERG expressed in HEK293 cells at 1 ug/mL; assay type: cell-based; conditions: HEK293 cells that express hERG
In short: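 hERG stably expressed in HEK 293 cells (MEM with 10% FBS, G418), whole-cell voltage clamp. Pipette: K aspartate/KCl/EGTA/MgATP, pH 7.3. Bath: NaCl-based HEPES, pH 7.4. Compound dissolved in DMSO and diluted in bath (DMSO ≤0.1%), one concentration per cell. Steps to -25, 0, 25, 50 mV for 3 s, then -50 mV for 4 s, from -80 mV every 15 s.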

D(4) dopamine receptor [2] = target: T1, D(4) dopamine receptor (Homo sapiens, UniProt P21917); experiment: Displacement of [3H]A369508 from human D4 receptor expressed in HEK293 cell membrane; assay type: cell membranes
T1 sequence (P21917 whole entry): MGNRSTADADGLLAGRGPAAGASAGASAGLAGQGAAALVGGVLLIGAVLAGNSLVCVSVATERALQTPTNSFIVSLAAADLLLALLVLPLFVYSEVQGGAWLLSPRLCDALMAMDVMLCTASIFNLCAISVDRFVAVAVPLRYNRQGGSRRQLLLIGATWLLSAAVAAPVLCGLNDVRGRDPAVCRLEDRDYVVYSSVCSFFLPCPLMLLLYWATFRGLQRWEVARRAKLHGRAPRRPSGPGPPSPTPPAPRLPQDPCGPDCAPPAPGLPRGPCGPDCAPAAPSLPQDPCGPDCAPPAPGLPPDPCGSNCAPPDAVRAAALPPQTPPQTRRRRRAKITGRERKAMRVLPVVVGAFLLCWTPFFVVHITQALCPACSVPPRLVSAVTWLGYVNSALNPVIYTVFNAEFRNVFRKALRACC

[3] = Half life in dog at 1 mg/kg, po; assay type: ADME, organism-based, Canis lupus familiaris; set-up: dose 1 mg/kg, route oral; conditions: in vivo
In short: (§2)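 Single 1 mg/kg dose given iv, sc or orally to Sprague-Dawley rats, dogs and monkeys; plasma concentrations followed over time (mean ± SEM, n = 3). Cmax, AUC, half-life, clearance and bioavailability calculated from the curves.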

[4] = Effect on canine cardiac Purkinje fiber repolarization measured as prolongation of action potential duration at 3 ug/mL; assay type: functional, Canis lupus familiaris
In short: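 Canine Purkinje fibers impaled with 3 M KCl microelectrodes. Fibers accepted with resting potential below -80 mV and APD 300-500 ms. Paced at BCL 2 s, then 800 and 400 ms. Two ascending concentrations applied, each after 25 min equilibration. APD90 measured at all three rates.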

[5] = target: Phosphodiesterase 1 (Homo sapiens) (UniProt P54750+Q01064+Q14123); experiment: Activity at PDE1 at 10 uM; assay type: protein assay; in short: as §1
[6] = Agonist activity at ferret D4 receptor in HEK293 cells coexpressing G-alpha-qo5 by FLIPR; assay type: functional, cell-based, Mustela putorius furo; conditions: Mustela putorius
In short: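 HEK cells cotransfected with ferret D4 receptor and chimeric G protein Gqo5, with receptor activation read as a calcium flux signal on FLIPR. EC50 is the concentration giving half-maximal activation.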

[7] = Plasma clearance in iv dosed rat; assay type: ADME, organism-based; in short: as §2
[8] = Half life in rat at 1 mg/kg, po; assay type: ADME, organism-based; set-up: dose 1 mg/kg, route oral; conditions: in vivo; in short: as §2
D(4) dopamine receptor [9] = target: T2, D(4) dopamine receptor (Rattus norvegicus, UniProt P30729); experiment: Agonist activity at rat D4 receptor in HEK293 cells coexpressing G-alpha-qo5 by FLIPR; assay type: functional, cell-based
T2 sequence (P30729 whole entry): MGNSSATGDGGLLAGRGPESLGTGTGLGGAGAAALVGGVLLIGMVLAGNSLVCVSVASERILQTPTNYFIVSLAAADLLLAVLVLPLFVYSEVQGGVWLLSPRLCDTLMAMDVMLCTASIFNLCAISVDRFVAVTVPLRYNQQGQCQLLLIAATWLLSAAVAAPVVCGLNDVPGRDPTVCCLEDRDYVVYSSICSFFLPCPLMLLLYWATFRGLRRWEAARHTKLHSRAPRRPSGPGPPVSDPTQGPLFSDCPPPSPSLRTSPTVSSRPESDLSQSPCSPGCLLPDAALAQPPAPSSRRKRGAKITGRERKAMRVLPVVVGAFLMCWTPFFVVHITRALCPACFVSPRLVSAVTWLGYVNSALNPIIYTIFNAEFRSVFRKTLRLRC

Rattus norvegicus = experiment: Proerectile activity in rat measured as incidence of penile erection at 0.1 umol/kg, sc; assay type: functional
In short: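 Conscious male rats were given a single subcutaneous injection and observed for penile erections over the following 60 min. The read-out was the incidence of erections, expressed as % of animals ± SEM (n = 12–32 animals per group), with significance tested against controls. The value is the maximal incidence at the maximally effective dose.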

hERG, sequence (Q12809 whole entry): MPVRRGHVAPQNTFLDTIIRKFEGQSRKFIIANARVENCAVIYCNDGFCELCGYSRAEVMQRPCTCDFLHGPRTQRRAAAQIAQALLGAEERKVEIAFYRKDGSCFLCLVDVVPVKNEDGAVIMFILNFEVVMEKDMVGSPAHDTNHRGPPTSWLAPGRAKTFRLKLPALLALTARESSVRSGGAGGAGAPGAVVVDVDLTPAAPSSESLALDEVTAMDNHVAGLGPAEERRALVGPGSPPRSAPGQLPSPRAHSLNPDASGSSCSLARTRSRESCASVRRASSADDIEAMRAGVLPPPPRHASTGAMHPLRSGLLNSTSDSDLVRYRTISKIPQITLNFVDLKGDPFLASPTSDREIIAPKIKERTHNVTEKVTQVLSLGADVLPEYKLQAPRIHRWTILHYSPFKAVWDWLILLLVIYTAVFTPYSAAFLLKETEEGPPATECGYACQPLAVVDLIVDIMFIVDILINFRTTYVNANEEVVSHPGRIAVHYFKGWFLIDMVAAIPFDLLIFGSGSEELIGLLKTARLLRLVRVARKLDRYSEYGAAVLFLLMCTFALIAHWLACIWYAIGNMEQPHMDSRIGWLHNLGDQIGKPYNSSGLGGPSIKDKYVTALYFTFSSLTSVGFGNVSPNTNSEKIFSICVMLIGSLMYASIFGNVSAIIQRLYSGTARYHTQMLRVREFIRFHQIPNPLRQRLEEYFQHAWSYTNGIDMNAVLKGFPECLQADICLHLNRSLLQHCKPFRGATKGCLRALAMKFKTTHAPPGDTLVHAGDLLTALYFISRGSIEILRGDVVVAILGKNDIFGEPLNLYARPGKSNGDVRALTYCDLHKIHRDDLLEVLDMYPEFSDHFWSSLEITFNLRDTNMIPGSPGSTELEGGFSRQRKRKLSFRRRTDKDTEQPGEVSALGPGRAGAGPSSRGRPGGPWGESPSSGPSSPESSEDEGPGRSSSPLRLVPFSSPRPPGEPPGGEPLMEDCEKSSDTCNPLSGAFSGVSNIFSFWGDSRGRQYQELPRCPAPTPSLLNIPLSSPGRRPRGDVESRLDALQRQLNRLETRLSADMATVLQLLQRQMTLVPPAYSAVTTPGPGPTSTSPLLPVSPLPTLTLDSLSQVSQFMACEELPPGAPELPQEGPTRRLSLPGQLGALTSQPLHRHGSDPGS
cGMP-dependent 3',5'-cyclic phosphodiesterase (Homo sapiens), sequence (O00408 whole entry): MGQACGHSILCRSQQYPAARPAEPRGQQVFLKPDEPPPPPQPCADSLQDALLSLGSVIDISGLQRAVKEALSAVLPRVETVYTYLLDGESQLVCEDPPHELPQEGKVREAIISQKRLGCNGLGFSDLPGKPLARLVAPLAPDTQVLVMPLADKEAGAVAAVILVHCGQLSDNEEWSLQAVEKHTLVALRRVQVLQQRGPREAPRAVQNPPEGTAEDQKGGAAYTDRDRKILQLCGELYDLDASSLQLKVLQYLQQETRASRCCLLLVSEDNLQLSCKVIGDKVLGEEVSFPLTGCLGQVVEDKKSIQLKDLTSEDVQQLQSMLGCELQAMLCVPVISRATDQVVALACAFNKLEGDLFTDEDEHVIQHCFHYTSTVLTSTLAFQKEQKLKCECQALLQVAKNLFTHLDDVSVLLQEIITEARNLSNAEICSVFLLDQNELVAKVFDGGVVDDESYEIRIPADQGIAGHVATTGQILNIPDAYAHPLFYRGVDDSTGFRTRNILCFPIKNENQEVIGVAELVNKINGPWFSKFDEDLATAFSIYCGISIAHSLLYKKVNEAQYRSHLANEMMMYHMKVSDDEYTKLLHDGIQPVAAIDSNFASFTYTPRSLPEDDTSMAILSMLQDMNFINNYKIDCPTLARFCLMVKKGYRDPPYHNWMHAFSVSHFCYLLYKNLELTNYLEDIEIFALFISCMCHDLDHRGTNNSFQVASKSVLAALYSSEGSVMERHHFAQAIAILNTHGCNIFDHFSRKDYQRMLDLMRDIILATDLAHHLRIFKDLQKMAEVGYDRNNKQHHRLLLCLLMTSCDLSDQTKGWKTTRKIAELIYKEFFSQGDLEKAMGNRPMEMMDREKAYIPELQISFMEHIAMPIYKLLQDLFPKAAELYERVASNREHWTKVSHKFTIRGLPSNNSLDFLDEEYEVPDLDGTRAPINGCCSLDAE

## Cc1cccc(C(=O)NCN2CCC(c3cccc[n+]3[O-])CC2)c1
[1]
  Activity: inactive
hERG
  inhibition at 1 ug/mL: 14.4%
D(4) dopamine receptor [2]
  Ki: 1.44 µM
[3]
  half-life: 2.1 h
[4]
  Activity: 4.3%
[5]
  Activity: inactive
[6]
  EC50: 0.16 µM
[7]
  clearance: 0.74 L/h/kg
[8]
  half-life: 1.8 h
D(4) dopamine receptor [9]
  EC50: 0.093 µM
Rattus norvegicus
  Activity: 75%
